The values that follow come from publication PMC9289880 (Journal of Medicinal Chemistry, 2022).

For one series, the target named is KRAS^G12D (Homo sapiens, UniProt P01116, G12D). Kind of series: SOS-catalyzed guanine nucleotide exchange. The class given is biochemical.
A further series concerns pERK, AsPC-1 cells. Kind of series: AlphaScreen pERK assay in AsPC-1 cells. The class given is cell-based. Conditions: for IC50: pERK. The procedure, abridged:
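AsPC-1 cells grown in RPMI 1640 (GlutaMAX, HEPES) with 10% FBS and penicillin/streptomycin. Seeded at 15 000 cells/well and held overnight at 37 °C, 5% CO2, then switched to serum-free medium. Compound dose-response series added acoustically, then incubated 2 and 18 h. Cells washed with DPBS and lysed with protease inhibitors. pERK (615 nm) and total ERK (535 nm) read by AlphaScreen SureFire multiplex. pERK/total ERK ratio fitted to 4-parameter logistic.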
Background: Bead proximity is the source of the signal in Alpha formats.

Series [1] is described as follows: Cell homogenate stability assay. It is filed as in vitro ADME. The following applies: human, HeLa cell homogenate. The procedure, abridged:
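HeLa cells suspended at 1 × 10^6 cells/mL, probe-sonicated on ice until homogeneous, then frozen at −20 °C until use. Peptides incubated with the homogenate (1 × 10^6 cells/mL equivalent). Loss of parent peptide over increasing time quantified by LC-MS/MS.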

For another series, the system named is HeLa cells. Kind of series: NanoClick cell permeability assay. The class given is in vitro ADME, Human.
Where [2] appears, read: read-out: AlphaScreen (AsPC-1) 2 h IC50, AsPC-1, 2 h.
[3] abbreviates: read-out: AlphaScreen (AsPC-1) 18 h IC50, AsPC-1, 18 h.

Like-named read-outs stand apart in the source and are kept apart here. *1 amine or outer side, *2 acyl side, *3 side chain or, on linkers, in order; H or OH if unused. Where a SMILES comes first, the peptide text is derived from it. Bridges are numbered along the chain shown (N, C = ends). [ ]: non-standard residue; d: D form. Pro(trans-3-OAllyl) = C=CCO[C@H]1CCN[C@@H]1C(=O)O; Pro(3R-Ph) = O=C(O)[C@H]1NCC[C@@H]1c1ccccc1; Bip = N[C@@H](Cc1ccc(-c2ccccc2)cc1)C(=O)O; Ala(cPent) = N[C@@H](CC1CCCC1)C(=O)O; d(αMeS) = C[C@@](N)(CO)C(=O)O; Ahp(2) = CCCCC[C@H](N)C(=O)O; CH2 = C([*:1])[*:2]

Chain of KRAS^G12D (P01116 1-188 isoform P01116-2 G12D): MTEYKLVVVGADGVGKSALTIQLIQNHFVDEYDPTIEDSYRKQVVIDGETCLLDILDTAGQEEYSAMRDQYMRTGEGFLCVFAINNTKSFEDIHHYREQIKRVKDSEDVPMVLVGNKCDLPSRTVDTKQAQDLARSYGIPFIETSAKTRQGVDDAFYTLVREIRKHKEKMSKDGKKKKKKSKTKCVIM

In turn, `CC(=O)N[C@@H](CCCNC(=N)N)C(=O)N[C@@H](CCCNC(=N)N)C(=O)N[C@H]1CSSC[C@@H](C(=O)N[C@@H](CCCNC(=N)N)C(=O)N[C@@H](CCCNC(=N)N)C(N)=O)NC(=O)[C@H](C(C)C)NC(=O)[C@@H]2CCCN2C(=O)[C@H](CC(=O)O)NC(=O)[C@H](Cc2ccc(O)cc2)NC(=O)[C@H](CO)NC(=O)[C@H](CC2CCCC2)NC(=O)[C@H](Cc2ccc(-c3ccccc3)cc2)NC(=O)[C@H](CC(C)C)NC(=O)[C@@H]2CCCN2C1=O` [1-11, Ac-RR-cyclo(CPL-Bip-cPeA-SYDPVC)-RR-NH2] (Ac-RRCPL[Bip][Ala(cPent)]SYDPVCRR-NH2; disulfide 3-13) yielded an IC50 on KRAS^G12D of more than 11.1 µM.
The same measure, in the same setting: next, `CC[C@H](C)[C@@H]1NC(=O)[C@H](Cc2ccc(-c3ccccc3)cc2)NC(=O)[C@H](COC)NC(=O)[C@@H]2CCCN2C(=O)[C@@H](NC(=O)[C@H](CCCNC(=N)N)NC(=O)[C@H](CCCNC(=N)N)NC(C)=O)CSSC[C@@H](C(=O)N[C@@H](CCCNC(=N)N)C(=O)N[C@@H](CCCNC(=N)N)C(N)=O)NC(=O)[C@H](C(C)C)NC(=O)[C@@H]2CCCN2C(=O)[C@H](CC(=O)O)NC(=O)[C@H](Cc2ccc(O)cc2)NC(=O)[C@H](CO)NC1=O` [3-02, Ac-RR-cyclo(CP-SerOMe-Bip-ISYDPVC)-RR-NH2] (Ac-RRCPS(Me)[Bip]ISYDPVCRR-NH2; disulfide 3-13): 1.13 µM.
Turning to `C=CCO[C@H]1CCN2C(=O)[C@@H](NC(=O)[C@H](CCCNC(=N)N)NC(=O)[C@H](CCCNC(=N)N)NC(C)=O)CSSC[C@@H](C(=O)N[C@@H](CCCNC(=N)N)C(=O)N[C@@H](CCCNC(=N)N)C(N)=O)NC(=O)[C@H](C(C)C)NC(=O)[C@@H]3CCCN3C(=O)[C@H](CC(=O)O)NC(=O)[C@H](Cc3ccc(O)cc3)NC(=O)[C@H](CO)NC(=O)[C@H]([C@@H](C)CC)NC(=O)[C@H](Cc3ccc(-c4ccccc4)cc3)NC(=O)[C@H](CC(C)C)NC(=O)[C@H]12` [3-05, Ac-RR-cyclo(C-Prot3OAl-L-Bip-ISYDPVC)-RR-NH2] (Ac-RRC[Pro(trans-3-OAllyl)]L[Bip]ISYDPVCRR-NH2; disulfide 3-13), at KRAS^G12D, the IC50 is 0.001 µM and the “fold improvement in SOS potency over reference peptide 1-09” value was 7 fold.
With `C=CCO[C@H]1CCN2C(=O)[C@H](NC(=O)[C@H](CCCNC(=N)N)NC(=O)[C@H](CCCNC(=N)N)NC(C)=O)CSCSC[C@@H](C(=O)N[C@@H](CCCNC(=N)N)C(=O)N[C@@H](CCCNC(=N)N)C(N)=O)NC(=O)[C@H](C(C)C)NC(=O)[C@@H]3CCCN3C(=O)[C@H](CC(=O)O)NC(=O)[C@H](Cc3ccc(O)cc3)NC(=O)[C@H](CO)NC(=O)[C@H]([C@@H](C)CC)NC(=O)[C@H](Cc3ccc(-c4ccccc4)cc3)NC(=O)[C@H](CC(C)C)NC(=O)[C@H]12` [5-02, Ac-RR-cyclo(c(methylene)-Prot3OAl-L-Bip-ISYDPVC)-RR-NH2] (Ac-RR[dC][Pro(trans-3-OAllyl)]L[Bip]ISYDPVCRR-NH2; linker 3-13 via CH2), the IC50 with pERK, AsPC-1 cells (setting [2]) is 28 µM; in the series on pERK, AsPC-1 cells (setting [3]), more than 50 µM; on KRAS^G12D, less than 0.001 µM.
`CCCCC[C@@H]1NC(=O)[C@@H]2CCCN2C(=O)[C@H](CC(=O)O)NC(=O)[C@H](Cc2ccc(O)cc2)NC(=O)[C@H](CO)NC(=O)[C@H]([C@@H](C)CC)NC(=O)[C@H](Cc2ccc(-c3ccccc3)cc2)NC(=O)[C@H](CC(C)C)NC(=O)[C@@H]2[C@@H](c3ccccc3)CCN2C(=O)[C@H](NC(=O)[C@H](CCCNC(=N)N)NC(=O)[C@H](CCCNC(=N)N)NC(C)=O)CSCSC[C@@H](C(=O)N[C@@H](CCCNC(=N)N)C(=O)N[C@@H](CCCNC(=N)N)C(N)=O)NC1=O` [5-03, Ac-RR-cyclo(c(methylene)-Prot3Ph-L-Bip-ISYDP-Ahp-C)-RR-NH2] (Ac-RR[dC][Pro(3R-Ph)]L[Bip]ISYDP[Ahp(2)]CRR-NH2; linker 3-13 via CH2): the IC50 is 6.8 µM in the series on pERK, AsPC-1 cells (setting [2]); 29 µM in the series on pERK, AsPC-1 cells (setting [3]); less than 0.001 µM against KRAS^G12D. The compound also had a half-life at 1 µM in series [1] of more than 6.2 h.
For the compound `C=CCO[C@H]1CCN2C(=O)[C@H](NC(=O)[C@H](CCCNC(=N)N)NC(=O)[C@H](CCCNC(=N)N)NC(C)=O)CSCSC[C@@H](C(=O)N[C@@H](CCCNC(=N)N)C(=O)N[C@@H](CCCNC(=N)N)C(N)=O)NC(=O)[C@H](CCCCC)NC(=O)[C@@H]3CCCN3C(=O)[C@H](CC(=O)O)NC(=O)[C@H](Cc3ccc(O)cc3)NC(=O)[C@H](CO)NC(=O)[C@H]([C@@H](C)CC)NC(=O)[C@H](Cc3ccc(-c4ccccc4)cc3)NC(=O)[C@H](CC(C)C)NC(=O)[C@H]12` [5-04, Ac-RR-cyclo(c(methylene)-Prot3OAl-L-Bip-ISYDP-Ahp-C)-RR-NH2] (Ac-RR[dC][Pro(trans-3-OAllyl)]L[Bip]ISYDP[Ahp(2)]CRR-NH2; linker 3-13 via CH2), the IC50 with pERK, AsPC-1 cells (setting [3]) was more than 50 µM; on KRAS^G12D, less than 0.001 µM.
For `CC[C@H](C)[C@@H]1NC(=O)[C@H](Cc2ccc(-c3ccccc3)cc2)NC(=O)[C@H](CC(C)C)NC(=O)[C@@H]2CCCN2C(=O)[C@@H](NC(=O)[C@H](CCCNC(=N)N)NC(=O)[C@H](CCCNC(=N)N)NC(C)=O)CSSC[C@@H](C(=O)N[C@@H](CCCNC(=N)N)C(=O)N[C@@H](CCCNC(=N)N)C(N)=O)NC(=O)[C@H](C(C)C)NC(=O)[C@@H]2CCCN2C(=O)[C@H](CC(=O)O)NC(=O)[C@H](Cc2ccc(O)cc2)NC(=O)[C@H](CO)NC1=O` [peptide 1-09, Ac-RR-cyclo(CPL-Bip-ISYDPVC)-RR-NH2] (Ac-RRCPL[Bip]ISYDPVCRR-NH2; disulfide 3-13), the “fold improvement in SOS potency over reference 2 (KRpep-2)” value on KRAS^G12D is listed as 8 fold.
In the case of `CC[C@H](C)[C@@H]1NC(=O)[C@H](Cc2ccc(-c3ccccc3)cc2)NC(=O)[C@H](CC(C)C)NC(=O)[C@@H]2[C@@H](c3ccccc3)CCN2C(=O)[C@@H](NC(=O)[C@H](CCCNC(=N)N)NC(=O)[C@H](CCCNC(=N)N)NC(C)=O)CSSC[C@@H](C(=O)N[C@@H](CCCNC(=N)N)C(=O)N[C@@H](CCCNC(=N)N)C(N)=O)NC(=O)[C@H](C(C)C)NC(=O)[C@@H]2CCCN2C(=O)[C@H](CC(=O)O)NC(=O)[C@H](Cc2ccc(O)cc2)NC(=O)[C@H](CO)NC1=O` [peptide 3-09, Ac-RR-cyclo(C-Prot3Ph-L-Bip-ISYDPVC)-RR-NH2] (Ac-RRC[Pro(3R-Ph)]L[Bip]ISYDPVCRR-NH2; disulfide 3-13), the “fold improvement in SOS potency over reference peptide 1-09” value at KRAS^G12D was 7 fold.
Regarding `CC[C@H](C)[C@@H]1NC(=O)[C@H](Cc2ccc(-c3ccccc3)cc2)NC(=O)[C@H](CC(C)C)NC(=O)[C@@H]2[C@@H](c3ccccc3)CCN2C(=O)[C@H](NC(=O)[C@H](CCCNC(=N)N)NC(=O)[C@H](CCCNC(=N)N)NC(C)=O)CSCSC[C@@H](C(=O)N[C@@H](CCCNC(=N)N)C(=O)N[C@@H](CCCNC(=N)N)C(N)=O)NC(=O)[C@H](C(C)C)NC(=O)[C@@H]2CCCN2C(=O)[C@H](CC(=O)O)NC(=O)[C@H](Cc2ccc(O)cc2)NC(=O)[C@H](CO)NC1=O` [peptide 5-01, Ac-RR-cyclo(c(methylene)-Prot3Ph-L-Bip-ISYDPVC)-RR-NH2] (Ac-RR[dC][Pro(3R-Ph)]L[Bip]ISYDPVCRR-NH2; linker 3-13 via CH2), the IC50 is 3.3 µM in the series on pERK, AsPC-1 cells (setting [2]); 33 µM in the series on pERK, AsPC-1 cells (setting [3]); less than 0.001 µM against KRAS^G12D. The compound further showed a half-life at 1 µM in series [1] of more than 6.2 h.
With `CC[C@@H](C)[C@H]1NC(=O)[C@H](Cc2ccc(-c3ccccc3)cc2)NC(=O)[C@H](CC(C)C)NC(=O)[C@@H]2[C@@H](c3ccccc3)CCN2C(=O)[C@H](NC(=O)[C@@H](CCCNC(=N)N)NC(=O)[C@@H](CCCNC(=N)N)NC(C)=O)CSCSC[C@@H](C(=O)N[C@H](CCCNC(=N)N)C(=O)N[C@H](CCCNC(=N)N)C(N)=O)NC(=O)[C@H](C(C)C)NC(=O)[C@@H]2CCCN2C(=O)[C@H](CC(=O)O)NC(=O)[C@H](Cc2ccc(O)cc2)NC(=O)[C@@](C)(CO)NC1=O` [peptide 8, Ac-rr-cyclo(c(methylene)-Prot3Ph-L-Bip-i-aMeS-YDPVC)-rr-NH2] (Ac-[dR][dR][dC][Pro(3R-Ph)]L[Bip][dI][d(αMeS)]YDPVC[dR][dR]-NH2; linker 3-13 via CH2), the “cellular (pERK) activity, in words” value with pERK, AsPC-1 cells (AsPC-1) is “no cellular activity”. Moreover, the “SOS GNE potency / binding, in words” value on KRAS^G12D is “no response”.
As to `CC[C@H](C)[C@@H]1NC(=O)[C@H](Cc2ccc(O)cc2)NC(=O)[C@H](CC(C)C)NC(=O)[C@@H]2CCCN2C(=O)[C@H](NC(=O)[C@@H](CCCNC(=N)N)NC(=O)[C@@H](CCCNC(=N)N)NC(=O)[C@H](CCCCN=[N+]=[N-])NC(C)=O)CSCSC[C@@H](C(=O)N[C@H](CCCNC(=N)N)C(=O)N[C@H](CCCNC(=N)N)C(N)=O)NC(=O)[C@H](C(C)C)NC(=O)[C@@H]2CCCN2C(=O)[C@H](CC(=O)O)NC(=O)[C@H](Cc2ccc(O)cc2)NC(=O)[C@H](CO)NC1=O` [peptide 10], the “NanoClick permeability at 4 h, in words” value with HeLa cells (4 h) is given as “no permeability”. Further, the “NanoClick permeability at 18 h, in words” value with HeLa cells (18 h) is “very limited permeability”.

In general, IC50 refers to the point on the concentration scale where inhibition reaches its midpoint. The term half-life denotes the time in which the quantity being followed falls by half. Lower therefore signals rapid decline.
